Data reported in ChEMBL document CHEMBL4196017, “Design, synthesis and identification of silicon-containing HCV NS5A inhibitors with pan-genotype activity” (Eur J Med Chem, 2018).

Experiments:
Mus musculus [1] = assay: Toxicity in ICR mouse assessed as triglyceride level at 150 mg/kg, po administered via gavage once daily for 14 days (reference value: 1.67 +/- 0.32 mmol/L); assay type: organism-based; settings: in vivo, 336 h
Mus musculus [2] = assay: Toxicity in ICR mouse assessed as platelet count at 150 mg/kg, po administered via gavage once daily for 14 days (reference value: 1260.3 +/- 137.87 10^9/L); assay type: organism-based; settings: in vivo, 336 h
Summary of the method: (§1)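 Haematology on abdominal aortic blood taken at necropsy under ether anaesthesia after 14 daily gavage doses (20 ml/kg) in ICR mice, 5 per sex per group, vehicle control. Parameters: WBC, RBC, haemoglobin, platelets, reticulocyte ratio and differential leukocyte counts; mean ± SD, n = 10.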

Mus musculus [3] = assay: Toxicity in ICR mouse assessed as WBC count at 150 mg/kg, po administered via gavage once daily for 14 days (reference value: 7.03 +/- 1.56 10^9/L); assay type: organism-based; settings: in vivo, 336 h
Summary of the method: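 ICR mice, 5 males + 5 females per group, dosed by gavage once daily at 150 mg/kg (20 ml/kg) or vehicle for 14 days; killed after the 14th dose; blood from abdominal aorta under ether anaesthesia for hematology and clinical chemistry; mean ± SD, n = 10.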

Mus musculus [4] = assay: Toxicity in ICR mouse assessed as spleen weight at 150 mg/kg, po administered via gavage once daily for 14 days (reference value: 0.355 +/- 0.1 g); assay type: organism-based; settings: in vivo, 336 h
Mus musculus [5] = assay: Toxicity in ICR mouse assessed as lymphocyte level in serum at 150 mg/kg, po administered via gavage once daily for 14 days (reference value: 57.65 +/- 13.53%); assay type: organism-based; settings: in vivo, 336 h; summary of the method: as §1
Mus musculus [6] = assay: Toxicity in ICR mouse assessed as brain weight at 150 mg/kg, po administered via gavage once daily for 14 days (reference value: 1.686 +/- 0.241 g); assay type: organism-based; settings: in vivo, 336 h
Mus musculus [7] = assay: Toxicity in ICR mouse assessed as gamma glutamyltransferase level in serum at 150 mg/kg, po administered via gavage once daily for 14 days (reference value: 0 U/L); assay type: organism-based; settings: in vivo, 336 h
Mus musculus [8] = assay: Toxicity in ICR mouse assessed as total cholesterol level at 150 mg/kg, po administered via gavage once daily for 14 days (reference value: 0.93 +/- 0.31 mmol/L); assay type: organism-based; settings: in vivo, 336 h
Mus musculus [9] = assay: Toxicity in ICR mouse assessed as creatinine level in serum at 150 mg/kg, po administered via gavage once daily for 14 days (reference value: 25.22 +/- 3.42 umol/L); assay type: organism-based; settings: in vivo, 336 h
Nonstructural protein 5A = target: T1, Nonstructural protein 5A (Hepatitis C virus, UniProt Q5L478); assay: Inhibition of NS5A in HCV genotype 6a; set-up: species or system Hepatitis C virus subtype 6a
T1 sequence (Q5L478 whole entry): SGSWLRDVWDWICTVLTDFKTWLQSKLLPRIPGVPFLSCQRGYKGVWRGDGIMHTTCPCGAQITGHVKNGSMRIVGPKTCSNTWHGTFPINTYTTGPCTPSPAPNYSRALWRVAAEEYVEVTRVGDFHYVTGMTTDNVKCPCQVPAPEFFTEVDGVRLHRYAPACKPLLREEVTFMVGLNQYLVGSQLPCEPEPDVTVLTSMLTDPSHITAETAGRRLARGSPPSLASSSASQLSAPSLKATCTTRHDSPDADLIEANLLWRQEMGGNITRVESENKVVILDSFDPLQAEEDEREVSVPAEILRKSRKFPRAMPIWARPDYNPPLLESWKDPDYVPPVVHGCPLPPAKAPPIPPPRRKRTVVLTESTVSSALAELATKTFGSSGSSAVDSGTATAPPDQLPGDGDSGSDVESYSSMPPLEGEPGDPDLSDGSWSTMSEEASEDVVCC

Row | SMILES | Activity (Mus musculus [1]) | Activity (Mus musculus [2]) | Activity (Mus musculus [3]) | Activity (Mus musculus [4]) | Activity (Mus musculus [5]) | Activity (Mus musculus [6]) | Activity (Mus musculus [7]) | Activity (Mus musculus [8]) | Activity (Mus musculus [9]) | EC50 (Nonstructural protein 5A)
1 | CC[Si](CC)(CC)c1ccc(N2[C@H](c3ccc(NC(=O)[C@@H]4CCCN4C(=O)[C@@H](NC(=O)OC)C(C)C)cc3)CC[C@H]2c2ccc(NC(=O)[C@@H]3CCCN3C(=O)[C@@H](NC(=O)OC)C(C)C)cc2)cc1 | 1.53 mmol/L | 1263.4 ×10⁹ /L | 6.2 ×10⁹ /L | 0.345 g | 52.54% | 1.807 g | 0.03 U/L | 0.85 mmol/L | 23.2 µmol/L | –
2 | COC(=O)N[C@H](C(=O)N1CCC[C@H]1C(=O)Nc1ccc([C@@H]2CC[C@@H](c3ccc(NC(=O)[C@@H]4CCCN4C(=O)[C@@H](NC(=O)OC)C(C)C)cc3)N2c2ccc(C(C)(C)C)cc2)cc1)C(C)C [OMBITASVIR] | – | – | – | – | – | – | – | – | – | 0.055 nM
